The source of these data is ChEMBL document CHEMBL1125219, “A selective, reversible, competitive inhibitor of monoamine oxidase A containing no nitrogen, with negligible potentiation of tyramine-induced blood pressure rise” (J Med Chem, 1991).

In data set [1] the target is T1, Amine oxidase [flavin-containing] A (Rattus norvegicus, UniProt P21396).
T1 sequence (P21396 whole entry): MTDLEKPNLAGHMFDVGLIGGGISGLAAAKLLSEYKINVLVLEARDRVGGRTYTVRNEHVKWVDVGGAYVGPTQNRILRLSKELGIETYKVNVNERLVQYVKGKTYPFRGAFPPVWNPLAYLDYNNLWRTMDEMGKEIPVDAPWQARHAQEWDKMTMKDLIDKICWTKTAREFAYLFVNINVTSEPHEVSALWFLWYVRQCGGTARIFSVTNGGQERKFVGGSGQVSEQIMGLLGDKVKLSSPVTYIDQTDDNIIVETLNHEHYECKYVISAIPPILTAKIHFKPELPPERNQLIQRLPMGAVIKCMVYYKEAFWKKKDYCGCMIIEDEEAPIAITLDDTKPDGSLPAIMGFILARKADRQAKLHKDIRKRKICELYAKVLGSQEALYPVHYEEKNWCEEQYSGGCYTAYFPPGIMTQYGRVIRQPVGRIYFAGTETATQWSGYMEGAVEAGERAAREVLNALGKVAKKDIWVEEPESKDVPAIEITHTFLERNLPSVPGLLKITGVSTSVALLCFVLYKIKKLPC
The data set is described as follows: The compound was tested in vitro for inhibition of Monoamine Oxidase A from rat brain. A digest of the protocol:
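Double-label radiometric assay on washed rat brain mitochondria with the test agent in vitro. Substrates were at about twice Km, and each activity was independent of the other.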

Data set [2] concerns the target T1, Amine oxidase [flavin-containing] A. The data set is described as follows: The compound was tested ex vivo for inhibition of Monoamine Oxidase A in rat brain. In kind it is functional, tissue-based.
The target in data set [3] is T2, Amine oxidase [flavin-containing] A (Homo sapiens, UniProt P21397).
T2 sequence (P21397 whole entry): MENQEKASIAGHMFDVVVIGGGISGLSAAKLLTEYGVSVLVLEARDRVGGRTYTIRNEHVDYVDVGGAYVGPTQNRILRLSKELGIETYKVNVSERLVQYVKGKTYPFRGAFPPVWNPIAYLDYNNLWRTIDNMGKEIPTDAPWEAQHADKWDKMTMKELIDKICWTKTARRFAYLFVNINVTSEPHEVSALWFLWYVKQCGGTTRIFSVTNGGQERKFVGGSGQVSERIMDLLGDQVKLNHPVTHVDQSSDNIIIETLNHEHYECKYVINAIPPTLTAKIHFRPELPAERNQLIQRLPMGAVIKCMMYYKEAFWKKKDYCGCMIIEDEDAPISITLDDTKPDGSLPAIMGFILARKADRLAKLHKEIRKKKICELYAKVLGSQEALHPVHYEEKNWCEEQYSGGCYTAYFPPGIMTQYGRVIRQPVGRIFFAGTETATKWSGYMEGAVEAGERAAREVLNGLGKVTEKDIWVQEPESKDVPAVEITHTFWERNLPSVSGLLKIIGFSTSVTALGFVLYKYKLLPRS
The data set is described as follows: In vitro binding affinity towards Monoamine Oxidase A in human.

Data set [4] concerns the target T1, Amine oxidase [flavin-containing] A. The data set is described as follows: In vitro binding affinity towards Monoamine Oxidase A in rat.
Data set [5] has the same target. The data set is described as follows: In vivo effective dose against Monoamine Oxidase A in rat brain. In kind it is functional, organism-based.
The target is the same in data set [6]. The data set is described as follows: The compound was tested ex vivo for percentage inhibition of Monoamine Oxidase A in rat brain at 20 mg/Kg. Type of data set: functional, tissue-based.
The target is the same in data set [7]. The experiment in a line: The compound was tested ex vivo for percentage inhibition of Monoamine Oxidase A in rat brain at 30 mg/kg. Details: dose 30 mg/kg; call rule not given here. In kind it is functional, organism-based.
For data set [8] the target is unchanged. The data set is described as follows: The compound was tested ex vivo for percentage inhibition of Monoamine Oxidase A in rat brain at 20 mg/kg; NS=No significant inhibition. Type of data set: functional, organism-based. Also noted: dose 20 mg/kg.

pIC50, pKi: −log10 of the molar value.

The pIC50 is the negative decadic logarithm of the IC50, by convention in mol/L. A high value points to a low IC50. For orientation: ED50 means the midpoint of the dose-response relation. A lower ED50 goes with an effect at a small dose. Compound `CC(O)c1cccc2c1S(=O)(=O)c1ccccc1O2` (configuration not stated) had a pIC50 in data set [1] of 6.40. This compound also had an ED50 in data set [2] of 30 mg/kg.
In the same order, the values of `O=S1(=O)c2ccccc2Oc2cccc(C(O)CO)c21` (configuration not stated) are 5.92 and 20 mg/kg.
A word on the pKi: it is the Ki on a negative log10 scale, so that one unit is a factor of ten. A high value points to a low Ki. With `CCc1cccc2c1S(=O)(=O)c1ccccc1O2`, the pKi in data set [3] and in data set [4] was 8.00 throughout. For the same compound, in data set [1], the pIC50 was 7.46. The ED50 in data set [5] is 8 mg/kg; in data set [2], 20 mg/kg.
By inhibition is commonly meant the share of the control response that was lost under treatment. A lower inhibition goes with a weak effect. `O=S1(=O)c2ccccc2Oc2cccc(CCO)c21`: the inhibition at 20 mg/kg in data set [6] worked out at 55%. In data set [1], this compound showed a pIC50 of 7.70.
For the compound `C=Cc1cccc2c1S(=O)(=O)c1ccccc1O2`, in data set [1], the pIC50 is 7.40. The same compound returned an ED50 in data set [2] of 20 mg/kg.
With `CC(=O)c1cccc2c1S(=O)(=O)c1ccccc1O2`, 30 mg/kg produced 70% inhibition in data set [7]. In addition, the pIC50 in data set [1] was 5.70.
On to `O=C(O)Cc1cccc2c1S(=O)(=O)c1ccccc1O2`, for which the Inhibition entry in data set [8] was “Not Active”. In addition, the pIC50 in data set [1] is 4.52.
